# Published values pooled from the literature.
# Each line is one published result; the experiments were not run side by side.
# ALDH1A3: Retinaldehyde dehydrogenase 3 (ALDH1A3, Homo sapiens, UniProt P47895)
# CA9: Carbonic anhydrase 9 (CA9, Homo sapiens, UniProt Q16790)
# PADI4: Protein-arginine deiminase type-4 (PADI4, Homo sapiens, UniProt Q9UM07)
# GLO1: Lactoylglutathione lyase (GLO1, Homo sapiens, UniProt Q04760)
# MAOB: Amine oxidase [flavin-containing] B (MAOB, Homo sapiens, UniProt P27338)
# Pancreatic alpha-amylase: Pancreatic alpha-amylase (Homo sapiens, UniProt P04746)
# Comt: Catechol O-methyltransferase (Comt, Rattus norvegicus, UniProt P22734)
# HDAC9: Histone deacetylase 9 (HDAC9, Homo sapiens, UniProt Q9UKV0)
# CHRM4: Muscarinic acetylcholine receptor M4 (CHRM4, Homo sapiens, UniProt P08173)
Compound,target,assay,setting,IC50 [µM]
Cc1ccc(-c2ccc(C=O)cc2)c(C)c1,ALDH1A3,"enzyme activity, inhibitor",,0.11
CS(=O)(=O)Nc1ccc(Nc2nc(-c3cc4cc(Br)ccc4oc3=O)cs2)cc1Oc1ccccc1,CA9,"enzyme activity, inhibitor",,5.74
N=C(CCl)NCCC[C@H](NC(=O)c1ccc2cc(O)ccc2n1)C(=O)NCc1ccccc1,PADI4,"enzyme activity, inhibitor, fluorescence",with preincubation,0.56
O=C(N[C@@H](CSCc1ccccc1)C(=O)NO)c1ccccc1,GLO1,"enzyme activity, inhibitor",,5.27
O=C(Nc1cccc(Br)c1)c1ccc2c(c1)C(=O)NC2=O,MAOB,"enzyme activity, inhibitor",,0.18
CC(C)N(CCC(=O)c1ccc2ccccc2c1)Cc1ccccc1,ALDH1A3,"enzyme activity, inhibitor",,< 10
CCCC[C@@H](NC(=O)[C@@H](Cc1cn(C(=O)OC)c2ccccc12)NC(=O)[C@H](CC(C)(C)C)NC(=O)N1[C@H](C)CCC[C@@H]1C)C(=O)O,"Endothelin receptor type B (EDNRB, Homo sapiens, UniProt P24530)","ligand displacement, radioligand",cell membranes,0.00329
N=C(CCl)NCCC[C@H](NC(=O)c1cccc(-c2ccc(B(O)O)cc2)c1)c1nc2ccccc2[nH]1,PADI4,"enzyme activity, inhibitor, fluorescence",with preincubation,0.588
COc1cc(/C=N/NC(=S)N/N=C/c2ccc(F)cc2)ccc1Oc1ccnc2cc(Cl)ccc12,Pancreatic alpha-amylase,"enzyme activity, inhibitor, absorbance",,54.3
O=C(Nc1ccccc1)c1ccc2c(c1)C(=O)NC2=O,MAOB,"enzyme activity, inhibitor",,3.25
COc1cc(/C=N/NC(=S)N/N=C/c2ccccc2)ccc1Oc1ccnc2cc(Cl)ccc12,Pancreatic alpha-amylase,"enzyme activity, inhibitor, absorbance",,46.4
COc1nc2ccc(Br)cc2cc1[C@@H](c1ccccc1)[C@@](O)(CCN(C)C)c1cccc2ccccc12,ALDH1A3,"enzyme activity, inhibitor",,< 10
N=C(CCl)NCCC[C@H](NC(=O)c1ccc2cc(Br)ccc2n1)C(=O)NCc1ccccc1,PADI4,"enzyme activity, inhibitor, fluorescence",with preincubation,1.49
CS(=O)(=O)Nc1ccc(Nc2nc(-c3cc4ccccc4oc3=O)cs2)cc1Oc1ccccc1,CA9,"enzyme activity, inhibitor",,1.69
COc1cc(/C=N/NC(=S)N/N=C/c2ccc(N(C)C)cc2)ccc1Oc1ccnc2cc(Cl)ccc12,Pancreatic alpha-amylase,"enzyme activity, inhibitor, absorbance",,50
NS(=O)(=O)c1ccc(-c2ccc(Nc3ccncc3)cc2)cc1,CA9,"enzyme activity, inhibitor",,0.21
N=C(CCl)NCCC[C@H](NC(=O)c1cccc(NC(=O)c2cc3c(s2)CCC3)c1)C(=O)NCc1ccccc1,PADI4,"enzyme activity, inhibitor, fluorescence",with preincubation,0.454
COc1cc(/C=N/NC(=S)N/N=C\c2ccc(Cl)c(Cl)c2)ccc1Oc1ccnc2cc(Cl)ccc12,Pancreatic alpha-amylase,"enzyme activity, inhibitor, absorbance",,45.7
C[C@@]12C[C@@]3(O)O[C@@H](O1)[C@]1(COC(=O)c4ccccc4)[C@H]3C[C@@]12O[C@@H]1O[C@H](COC(=O)c2cc(O)c(O)c(O)c2)[C@@H](O)[C@H](O)[C@H]1O,Comt,"enzyme activity, inhibitor",,16.2
N=C(CCl)NCCC[C@H](NC(=O)c1ccc(O)cc1)c1nc2ccccc2[nH]1,PADI4,"enzyme activity, inhibitor, fluorescence",with preincubation,0.718
COc1ccc(N(Cc2csc(-c3ccccc3)n2)C(=O)CCCCCC(=O)NO)cc1,HDAC9,"enzyme activity, inhibitor",,> 10
O=C(CCNC(=O)CNC(=O)CC(c1ccccc1)(c1ccccc1)c1ccccc1)NCC1CCN(Cc2ccc(F)cc2)CC1,CHRM4,"ligand displacement, radioligand",cell membranes,11.6
O=C(Nc1cccc(Cl)c1)c1ccc2c(c1)C(=O)NC2=O,MAOB,"enzyme activity, inhibitor",,0.29
CN1CCC(CNc2ccc3ncc(-c4cccc(OC(F)(F)F)c4)n3n2)CC1,"Histamine H1 receptor (HRH1, Homo sapiens, UniProt P35367)","calcium signal, antagonist",,8.45
O=C(O)CC(O)(CC(=O)O)C(=O)O,Comt,"enzyme activity, inhibitor",,947
O=C(CCNC(=O)CNC(=O)CC(c1ccccc1)(c1ccccc1)c1ccccc1)NC[C@H]1CCCN(Cc2ccc(F)cc2)C1,CHRM4,"ligand displacement, radioligand",cell membranes,13.5
O=C(Nc1ccc(F)c(Cl)c1)c1ccc2c(c1)C(=O)NC2=O,MAOB,"enzyme activity, inhibitor",,0.015
CN(C)c1ccc2cc(C(=O)N[C@@H](CCCNC(=N)CCl)c3nc4ccccc4[nH]3)ccc2c1,PADI4,"enzyme activity, inhibitor, fluorescence",with preincubation,1.06
O=C(O)c1ccc(Nc2nc(-c3cc4cc(Br)ccc4oc3=O)cs2)cc1,CA9,"enzyme activity, inhibitor",,4.38
O=C(N[C@@H](CSCc1ccc([N+](=O)[O-])cc1)C(=O)NO)c1ccccc1,GLO1,"enzyme activity, inhibitor",,0.952
COc1cc(/C=N/NC(=S)NN=Cc2cccs2)ccc1Oc1ccnc2cc(Cl)ccc12,Pancreatic alpha-amylase,"enzyme activity, inhibitor, absorbance",,60
O=C(NO)c1ccc(Cn2cnc3c(Nc4cccc([N+](=O)[O-])c4)ncnc32)cc1,HDAC9,"enzyme activity, inhibitor",,0.677
Cc1ccc(-c2cccc(C=O)c2)c(C)c1,ALDH1A3,"enzyme activity, inhibitor",,14.9
COc1cc(/C=N/NC(=S)NN=Cc2sccc2C)ccc1Oc1ccnc2cc(Cl)ccc12,Pancreatic alpha-amylase,"enzyme activity, inhibitor, absorbance",,53.6
O=C(Nc1ccc(Cl)c(Br)c1)c1ccc2c(c1)C(=O)NC2=O,MAOB,"enzyme activity, inhibitor",,0.012
Cc1ccc(COc2ccc3ccc(C(=O)N[C@@H](CCCNC(=N)CCl)C(=O)NCc4ccccc4)cc3c2)cc1,PADI4,"enzyme activity, inhibitor, fluorescence",with preincubation,2.19
COc1ccc(N(Cc2nc(-c3ccc(F)cc3)cs2)C(=O)CCCCCC(=O)NO)cc1,HDAC9,"enzyme activity, inhibitor",,> 10
COc1cc(/C=N/NC(=S)N/N=C/c2ccc(Br)s2)ccc1Oc1ccnc2cc(Cl)ccc12,Pancreatic alpha-amylase,"enzyme activity, inhibitor, absorbance",,39.1
N=C(CCl)NCCC[C@H](NC(=O)c1ccc2cc(O)ccc2c1)C(=O)NCc1ccccc1,PADI4,"enzyme activity, inhibitor, fluorescence",with preincubation,0.24
